The results in this text go back to ChEMBL document CHEMBL1154285, “Meroterpenes from Dichrostachys cinerea inhibit protein farnesyl transferase activity” (J Nat Prod, 2009).

pIC50: −log10 of the molar value. A value given as a limit tells only on which side of the number the result lay.

Test [1] can be described thus: Inhibition of rat farnesyl transferase after 30 mins. The essentials: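 Rat PFTase at 10 nM, added last to start the reaction, in 50 mM Tris/HCl pH 7.5 with 5 mM MgCl2, 5 mM DTT, 0.1 mM ZnCl2 and 0.2% octyl-β-D-glucopyranoside. Substrates were 10 µM GCVLS-dansyl and 10 µM farnesyl pyrophosphate. Compounds from 0.3 nM to 100 µM, 1% DMSO final, in triplicate. Incubation 30 min at 37 °C; fluorescence read at ex 340/em 505 nm. IC50 from sigmoidal dose-response fit.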

A short description of test [2]: Cytotoxicity against human WM266.4 cells after 72 hrs by ATP lite assay. The class given is functional, WM 266-4. The essentials:
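Metastatic melanoma WM 266-4 cells (ATCC), 5000 per well, in RPMI with 10% FBS, 50 µg/mL streptomycin and 50 U/mL penicillin. Compounds were present for 72 h at 1% DMSO final, in triplicate. Viability was read by ATPLite luminescence. IC50 from sigmoidal dose-response fit.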

For the compound `COC1=CC(=O)[C@@]2(c3cc(=O)c4c(O)cc(O)cc4o3)[C@H](C[C@]3(O)[C@@]4(C)C[C@@H](O)CC(C)(C)[C@@H]4CC[C@@]3(C)O)C(C)=CC[C@H]2C1=O`, the pIC50 in test [1] was 4.77. This compound also showed an Activity in test [2] greater than 10 µM.

Consider `C=C1[C@@H](O)C[C@H]2[C@](C)(CO)CCC[C@]2(C)[C@H]1C[C@@H]1C(C)=CC[C@H]2C(=O)C(OC)=CC(=O)[C@@]12c1cc(=O)c2c(O)cc(O)cc2o1` [DICHROSTACHINE A], for which, in test [1], the pIC50 is 5.00. In test [2], the Activity was greater than 10 µM.

`C=C1[C@@H](O)C[C@H]2C(C)(C)C[C@H](O)C[C@]2(C)[C@H]1C[C@@H]1C(C)=CC[C@H]2C(=O)C(OC)=CC(=O)[C@@]12c1cc(=O)c2c(O)cc(O)cc2o1` [DICHROSTACHINE B] showed a pIC50 in test [1] of 4.40. The compound further displayed an Activity in test [2] greater than 10 µM.

With `C=C1[C@@H](O)C[C@H]2C(C)(C)CCC[C@]2(C)[C@H]1C[C@@H]1C(C)=CC[C@H]2C(=O)C(OC)=CC(=O)[C@@]12c1cc(=O)c2c(O)cc(O)cc2o1` [DICHROSTACHINE C], the pIC50 in test [1] is 5.24. Also, the Activity in test [2] is greater than 10 µM.

The compound `C=C1[C@@H](O)C[C@H]2C(C)(C)C[C@H](O)C[C@]2(C)[C@@]1(O)C[C@@H]1C(C)=CC[C@H]2C(=O)C(OC)=CC(=O)[C@@]12c1cc(=O)c2c(O)cc(O)cc2o1` [DICHROSTACHINE D] gave a pIC50 in test [1] of 4.07. Further, the Activity in test [2] was greater than 10 µM.

The compound `C=C1[C@@H](O)C[C@@H]2[C@](C)(CCC[C@@]2(C)C(=O)O)[C@H]1C[C@@H]1C(C)=CC[C@H]2C(=O)C(OC)=CC(=O)[C@@]12c1cc(=O)c2c(O)cc(O)cc2o1` [DICHROSTACHINE E] showed a pIC50 in test [1] of 4.40. This compound also registered an Activity in test [2] greater than 10 µM.

Take `C=C1[C@@H](O)C[C@@H]2[C@](C)(CCC[C@@]2(C)C=O)[C@H]1C[C@@H]1C(C)=CC[C@H]2C(=O)C(OC)=CC(=O)[C@@]12c1cc(=O)c2c(O)cc(O)cc2o1` [DICHROSTACHINE H]: in test [1], the pIC50 was 5.74. In addition, the Activity in test [2] is greater than 10 µM.

In test [1], `C=C1C(=O)C[C@H]2C(C)(C)CCC[C@]2(C)[C@H]1C[C@@H]1C(C)=CC[C@H]2C(=O)C(OC)=CC(=O)[C@@]12c1cc(=O)c2c(O)cc(O)cc2o1` [DICHROSTACHINE L] gave a pIC50 of 5.49. The same compound registered an Activity in test [2] greater than 10 µM.

For `C=C1C(=O)C[C@H]2C(C)(C)CCC[C@]2(C)[C@H]1C[C@@H]1C(C)=CC[C@H]2C(=O)C(OC)=CC(=O)[C@@]12c1cc(=O)c2c(O)cc(OC)cc2o1` [DICHROSTACHINE M], the pIC50 in test [1] is 5.52. In test [2], this compound registered an Activity of 3.1 µM.

In test [2], `C=C1C(=O)C[C@H]2C(C)(C)C[C@H](O)C[C@]2(C)[C@@]1(O)C[C@@H]1C(C)=CC[C@H]2C(=O)C(OC)=CC(=O)[C@@]12c1cc(=O)c2c(O)cc(OC)cc2o1` [DICHROSTACHINE N] gave an Activity of 2.8 µM.

`C=C1[C@@H](O)C[C@H]2C(C)(C)CCC[C@]2(C)[C@H]1C[C@@H]1C(C)=CC[C@H]2C(O)C(OC)=CC(=O)[C@@]12c1cc(=O)c2c(O)cc(O)cc2o1` (stereo not given in full) [DICHROSTACHINE O] gave a pIC50 in test [1] of 4.60. The Activity in test [2] is greater than 10 µM.

In turn, `C=C1[C@@H](O)C[C@H]2C(C)(C)CCC[C@]2(C)[C@H]1C[C@@H]1C(C)=CC[C@H]2C(O)C(=O)C=C[C@@]12c1cc(=O)c2c(O)cc(O)cc2o1` (stereo not given in full) [DICHROSTACHINE P] gave a pIC50 in test [1] of 5.15. Besides, the Activity in test [2] is greater than 10 µM.

In the case of `NC(=O)N1CCC(CC(=O)N2CCC([C@H]3c4ncc(Br)cc4CCc4cc(Cl)cc(Br)c43)CC2)CC1` [LONAFARNIB], the negative logarithm of the IC50 (pIC50) in test [1] was 7.00. This compound also displayed an Activity in test [2] greater than 10 µM.
